In the library only some 2.3% were active in any assay of this set; here they are far more common.
SR-BI DiI inh = inhibitors of SR-BI mediated HDL lipid uptake, primary screen, ldlA[mSR-BI] cells, fluorescence, single point. Scavenger receptor class B member 1 (Mus musculus), Q61009. ldlA[mSR-BI] CHO cells, DiI-HDL uptake fluorescence, 3 h. inhibition, % at 12.5 µM. hit rate 0.96% among 320,000;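 active = mean replicate inhibition of at least 70% and a set share of replicates each scoring 70 or more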
Target sequence (Q61009 whole entry, looked up): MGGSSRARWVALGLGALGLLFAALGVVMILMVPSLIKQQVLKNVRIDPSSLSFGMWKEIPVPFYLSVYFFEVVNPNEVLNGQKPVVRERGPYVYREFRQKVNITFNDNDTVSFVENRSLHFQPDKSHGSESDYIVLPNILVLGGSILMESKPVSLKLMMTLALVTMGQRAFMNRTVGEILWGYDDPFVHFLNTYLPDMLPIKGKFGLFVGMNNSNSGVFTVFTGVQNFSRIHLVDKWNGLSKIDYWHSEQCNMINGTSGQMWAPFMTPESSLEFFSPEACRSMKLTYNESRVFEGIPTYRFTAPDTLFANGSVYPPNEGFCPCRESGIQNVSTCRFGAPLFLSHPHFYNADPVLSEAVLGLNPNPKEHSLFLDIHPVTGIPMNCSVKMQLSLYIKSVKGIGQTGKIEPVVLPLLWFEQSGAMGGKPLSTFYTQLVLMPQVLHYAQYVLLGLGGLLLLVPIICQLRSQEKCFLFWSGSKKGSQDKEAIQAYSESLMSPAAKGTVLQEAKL
CAL PDZ FP-1 = untagged CAL PDZ binding inhibitors, primary screen, biochemical, fluorescence polarization, HTS; inhibition, % at 24.9 µM; hit rate 0.92% among 300,000; purified CAL PDZ, TMR-peptide fluorescence polarization, 1 h; Golgi-associated PDZ and coiled-coil motif-containing protein (Homo sapiens), Q9HD26;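 active = mean inhibition of at least 30% with at least half of replicates also reaching 30%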
CAL PDZ FP-2 = CAL PDZ peptide-binding inhibitors, primary screen, biochemical, fluorescence polarization, Cer-tagged CAL PDZ, HTS. Golgi-associated PDZ and coiled-coil motif-containing protein (Homo sapiens), Q9HD26. purified CAL PDZ, TMR-peptide fluorescence polarization, 1 h. inhibition, % at 20 µM. hit rate 0.02% among 330,000;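 active = highest replicate inhibition of at least 40%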
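Material – purified CerCALP PDZ construct · Detection – FP readout, S and P plane fluorescence · Measure – percent inhibition from loss of millipolarization · Controls – unlabelled peptide for full inhibition, DMSO wells as neutral · Probe or stimulus – TMR-labelled reporter peptide T*-PRC34 bound in PDZ groove · Times – 1 h at RT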
SR-BI uptake up = activators of SR-BI mediated DiI-HDL uptake, primary screen, ldlA[mSR-BI] CHO cells, DiI fluorescence; 3 h; 100 = double the neutral-control signal; activation, % at 12.5 µM; hit rate 0.096% among 320,000; AID 504775, 2011;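 active = mean replicate activation of at least 60% and every replicate at or above 60%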
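Assay system: LDL receptor-deficient CHO ldlA cells overexpressing murine SR-BI / Medium: BSA-supplemented, HEPES-buffered Ham's F12, pH 7.4 / Probe or stimulus: DiI-labelled HDL at 10 µg/mL final / Timing: compound with DiI-HDL co-incubation, 3 h at 37 °C / Technique: bottom-read cell fluorescence after medium removal, ex 550/em 595 nm / Measure: HDL uptake via cellular fluorescence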
ATG4B inh = ATG4B protease inhibitors, primary screen, biochemical, fluorescence, uHTS. hit rate 0.51% among 340,000. inhibition, % at 8.33 µM. AID 504462, 2011. Cysteine protease ATG4B (Homo sapiens), Q9Y4P1. ATG4B cleavage of LC3-PLA2, NBD-HPC fluorescence, 1 h; in the data active = inhibition above about 40%
Numbers stand for hits.

CCNC(=S)NNC(=O)c1ccncc1 was read as SR-BI DiI inh inactive, CAL PDZ FP-1 68, CAL PDZ FP-2 inactive, SR-BI uptake up inactive and ATG4B inh inactive.
`Cc1cc(=O)oc2c(C)c(OCC(=O)N3CCN(C(=O)C4COc5ccccc5O4)CC3)ccc12` (stereo not given) gave SR-BI DiI inh 85, CAL PDZ FP-1 inactive, CAL PDZ FP-2 inactive, SR-BI uptake up inactive and ATG4B inh inactive.
`COC(=O)c1cc(NC(=O)c2cc(-c3ccc(Cl)cc3)oc2C(F)(F)F)ccc1N1CCOCC1` gave SR-BI DiI inh inactive, CAL PDZ FP-2 inactive, SR-BI uptake up inactive and ATG4B inh inactive.
O=S(=O)(SC1=NCCN1)c1ccccc1 was read as SR-BI DiI inh inactive, CAL PDZ FP-1 inactive, CAL PDZ FP-2 inactive, SR-BI uptake up inactive and ATG4B inh inactive.
Screening Cc1cc(NS(=O)(=O)c2ccc(NC(=O)c3cc(-c4cccnc4)nc4ccc(Cl)cc34)cc2)no1 returned SR-BI DiI inh inactive, CAL PDZ FP-1 inactive, CAL PDZ FP-2 inactive, SR-BI uptake up inactive and ATG4B inh inactive.
Screening CCCCc1cc(=O)oc2c(C)c(OCC(=O)N3CCCC3)ccc12 returned SR-BI DiI inh 76, CAL PDZ FP-1 inactive, CAL PDZ FP-2 inactive, SR-BI uptake up inactive and ATG4B inh inactive.
For O=C(OCc1ccccc1)c1cnc(Cl)c(Cl)c1 the results were SR-BI DiI inh inactive, CAL PDZ FP-1 inactive, CAL PDZ FP-2 inactive, SR-BI uptake up inactive and ATG4B inh inactive.
Screening COC(=O)c1ccc(NC(=O)C2CC3CCC2C3)cc1 (stereo not given) returned SR-BI DiI inh inactive, CAL PDZ FP-1 32, CAL PDZ FP-2 inactive, SR-BI uptake up inactive and ATG4B inh inactive.
Screening O=C(COc1cc(Cl)ccc1Cl)Nc1nnc(C2CC2)s1 returned SR-BI DiI inh inactive, CAL PDZ FP-1 37.3, CAL PDZ FP-2 inactive, SR-BI uptake up inactive and ATG4B inh inactive.
CC1CCCN(C(=O)C2CC(=O)N(c3ccc(Cl)cc3)C2)C1 (stereo not given) was read as CAL PDZ FP-1 inactive, CAL PDZ FP-2 inactive and ATG4B inh inactive.
Screening CCC1=NN(C(=O)c2ccc([N+](=O)[O-])cc2)C(O)(c2ccccc2)C1 (stereo not given) returned SR-BI DiI inh 82, CAL PDZ FP-1 inactive, CAL PDZ FP-2 inactive, SR-BI uptake up inactive and ATG4B inh inactive.
CCOC(=O)[C@@H]1[C@H]2COc3cc(OC)ccc3[C@H]2N2C(=O)N(c3ccc(C)cc3)C(=O)[C@@]12C was read as SR-BI DiI inh inactive, CAL PDZ FP-1 inactive, CAL PDZ FP-2 inactive, SR-BI uptake up inactive and ATG4B inh inactive.
For CN(c1ccc(OCC(=O)OCC(=O)Nc2ccc([N+](=O)[O-])cc2)cc1)S(=O)(=O)c1cccs1 the results were SR-BI DiI inh inactive, CAL PDZ FP-1 95, CAL PDZ FP-2 inactive, SR-BI uptake up inactive and ATG4B inh inactive.
O=C(Nc1ccc(N2CCCCC2)c(Cl)c1)c1ccc(N2CCOCC2)c([N+](=O)[O-])c1 was read as SR-BI DiI inh 87, CAL PDZ FP-1 inactive, CAL PDZ FP-2 inactive, SR-BI uptake up inactive and ATG4B inh inactive.
Screening NNC(=O)c1cc2c(s1)-c1cc(Cl)ccc1SC2 returned SR-BI DiI inh 99, CAL PDZ FP-2 inactive, SR-BI uptake up inactive and ATG4B inh inactive.
Screening Cc1cccc(NC(=O)c2sc3nc4c(c(-c5cccs5)c3c2N)CN(C)CC4)c1 returned SR-BI DiI inh 83, CAL PDZ FP-1 inactive, CAL PDZ FP-2 inactive, SR-BI uptake up inactive and ATG4B inh inactive.
Screening C=CCSc1ncnc2c1oc1nc3c(cc12)COC(C)(C)C3 returned SR-BI DiI inh inactive, CAL PDZ FP-1 84, CAL PDZ FP-2 inactive, SR-BI uptake up inactive and ATG4B inh inactive.
For O=C(O)COc1ccccc1/C=N/NC(=O)CSc1nnc(SCc2ccc(Cl)cc2)s1 the results were CAL PDZ FP-1 inactive, CAL PDZ FP-2 inactive and ATG4B inh inactive.
CSCCC(NC(=O)c1ccccc1Br)C(=O)N1CCCC(C(F)(F)F)C1 (stereo not given) was read as SR-BI DiI inh inactive, CAL PDZ FP-2 inactive, SR-BI uptake up inactive and ATG4B inh inactive.
O=C(N/N=C/c1ccccn1)c1cc(-c2ccc(Cl)cc2)nc2ccccc12 was read as SR-BI DiI inh 107, CAL PDZ FP-1 inactive, CAL PDZ FP-2 inactive, SR-BI uptake up inactive and ATG4B inh inactive.
For O=C(Nc1ccccc1)c1ccc2snnc2c1 the results were SR-BI DiI inh inactive, CAL PDZ FP-1 78.4, CAL PDZ FP-2 inactive, SR-BI uptake up inactive and ATG4B inh inactive.
CCc1nc(C)cn1S(=O)(=O)c1ccc2c(c1)OCCO2 was read as SR-BI DiI inh inactive, CAL PDZ FP-2 inactive, SR-BI uptake up inactive and ATG4B inh inactive.
CCC(C)[C@H](NC(=O)N1CCC(C)CC1)C(=O)OC (stereo not given in full) was read as SR-BI DiI inh inactive, CAL PDZ FP-1 52, CAL PDZ FP-2 inactive, SR-BI uptake up inactive and ATG4B inh inactive.
`O=C(NCC1CCOCC1)C1CCC(=O)N(Cc2cccc(C(F)(F)F)c2)C1` (stereo not given) gave SR-BI DiI inh inactive, CAL PDZ FP-1 32, CAL PDZ FP-2 inactive, SR-BI uptake up inactive and ATG4B inh inactive.
Screening CCCC(NC(=O)c1ccc(Br)o1)c1nc2ccccc2[nH]1 (stereo not given) returned SR-BI DiI inh inactive, CAL PDZ FP-1 inactive, CAL PDZ FP-2 inactive, SR-BI uptake up inactive and ATG4B inh inactive.
O=C(O)C1(Nc2ccc(Br)cc2)CCCC1 was read as SR-BI DiI inh inactive, CAL PDZ FP-1 inactive, CAL PDZ FP-2 inactive, SR-BI uptake up inactive and ATG4B inh inactive.
Screening O=C(OCC(=O)N1CCOCC1)c1ccc[nH]c1=O returned SR-BI DiI inh inactive, CAL PDZ FP-1 inactive, CAL PDZ FP-2 125, SR-BI uptake up inactive and ATG4B inh inactive.
`COc1ccccc1C(=O)Nc1cc2c(cc1C(=O)O)OCCCO2` gave CAL PDZ FP-1 inactive, CAL PDZ FP-2 inactive and ATG4B inh inactive.
`Cc1c(C(=O)NNC(=O)c2ccccc2O)oc2ccc(Br)cc12` gave SR-BI DiI inh 129, CAL PDZ FP-1 inactive, CAL PDZ FP-2 inactive, SR-BI uptake up inactive and ATG4B inh inactive.
For CC(C)(C)c1cc(=O)[nH]c(SCc2ccccc2)n1 the results were SR-BI DiI inh inactive, CAL PDZ FP-1 inactive, SR-BI uptake up inactive and ATG4B inh inactive.
For COc1ccc(C(N)=O)c(OCC(=O)Nc2cc(C)on2)c1 the results were SR-BI DiI inh inactive, CAL PDZ FP-1 39, CAL PDZ FP-2 inactive, SR-BI uptake up inactive and ATG4B inh inactive.
